Experimental data from different studies.
Compare with care: the assays were run in different laboratories.
Observed: metabolic stability

SMILES | species | medium | tested at | pH | half-life [min]
CCOc1ccc2ccc(=O)oc2c1 | male Sprague-Dawley rat | hepatocytes | 1 µM | – | 13.1
CCN(CC)CCNC(=O)c1c(C)[nH]c(/C=C2\C(=O)Nc3ccc(F)cc32)c1C | rat | liver microsomes | 1 µM | – | 77
O=c1ccc2ccc(O)cc2o1 | Sprague-Dawley rat | hepatocytes | 1 µM | – | 11.4
O=C(c1ccc(F)cc1)C1CCN(CCn2c(=O)[nH]c3ccccc3c2=O)CC1 | rat | liver microsomes | – | – | 17.8
CC(=O)c1c(C)c2cnc(Nc3ccc(N4CCNCC4)cn3)nc2n(C2CCCC2)c1=O | rat | liver microsomes | 1 µM | pH 7.4 | 90.4
O=c1ccc2ccc(O)cc2o1 | rat | liver microsomes | – | – | 2.42
CN(C)C(=O)c1cc2cnc(Nc3ccc(N4CCNCC4)cn3)nc2n1C1CCCC1 | rat | liver microsomes | 1 µM | pH 7.4 | 49.8
O=C1CC[C@H](N2Cc3cc(N4CCN(CC5CCN(c6ccc([C@@H]7c8ccc(O)cc8CC[C@@H]7c7ccccc7)cc6)CC5)CC4)ccc3C2=O)C(=O)N1 | Sprague-Dawley rat | hepatocytes | 1 µM | – | 83
